Screens as filed in PubChem BioAssay.
The list is not random: actives were taken first. Their share in the collection is about 1.9%.
aDG glyco up – increases alpha dystroglycan glycosylation; Pro5-aDG cells, alpha-DG glycosylation AlphaScreen (IIH6); 0% Pro5, 100% B10-LARGE cell signal; activation, % at 10 µM; 0.22% of 360,000 active; AID 624168;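 active means activation of at least 8% versus controls, or a plate z-score of at least 8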;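 further: Pro5 are CHO cells carrying HIG-tagged alpha-DG that lacks glycosylation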
MsrA act – bovine methionine sulfoxide reductase A activation; purified bovine MsrA, absorbance read-out; 0.3% of 360,000 active; AID 602163; activation, % at 10.6 µM; in the data active means activation above about 7.5%;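 further: 0% = vehicle and 100% = reference activator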
Vif inh – HIV Vif inhibition; HEK293T cells, Vif self-association by quenched fluorescence, imaging, 24 h; inhibition, % at 7.49 µM; 0.35% of 340,000 active; in the data active means inhibition above about 50%, passing the limit was not always enough
N-glyco inh – blocks N-linked glycosylation in D54 reporter cells. D54 ERlucT glycosylation luciferase reporter, 24 h; percent of 100 nM tunicamycin response. reporter increase, % at 12.5 µM. 0.23% of 360,000 active. AID 588692;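 active means mean luciferase reporter signal, scaled so untreated is 0 and the glycosylation-blocking control 100, at or above a set limit in every replicate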;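 further: luciferase carries N-glycosylation sites so blocking glycosylation raises the light; 0% = median of neutral control wells and 100% = median of 100 nM tunicamycin wells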
MsrA inhibitor – inhibits bovine methionine sulfoxide reductase A; purified bovine MsrA, absorbance read-out; inhibition, % at 15.5 µM; 0.75% of 360,000 active; AID 651718; in the data active means inhibition above about 4.5%;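 further: 0% = vehicle wells with enzyme and 100% = reference inhibitor wells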
UCH37 inh – inhibitors of human deubiquitinating enzyme UCH37; Q9Y5K5; purified proteasome/UCH37, Ub-AMC cleavage fluorescence; inhibition, % (no concentration beside the values); 0.33% of 330,000 active;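 active means mean inhibition over replicate wells above about 20%, limit read from the data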;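 further: 0% = compound-free wells with enzyme and 100% = wells lacking proteasome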
Target sequence (Q9Y5K5 whole entry, looked up): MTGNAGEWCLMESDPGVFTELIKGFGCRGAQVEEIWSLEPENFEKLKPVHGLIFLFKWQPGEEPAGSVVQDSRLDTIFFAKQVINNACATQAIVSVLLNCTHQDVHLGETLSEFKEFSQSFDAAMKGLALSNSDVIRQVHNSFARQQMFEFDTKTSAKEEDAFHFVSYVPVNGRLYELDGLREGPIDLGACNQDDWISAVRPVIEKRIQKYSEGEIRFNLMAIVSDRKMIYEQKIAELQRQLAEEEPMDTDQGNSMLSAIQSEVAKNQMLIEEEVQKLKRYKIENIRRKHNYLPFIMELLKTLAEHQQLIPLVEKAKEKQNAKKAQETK
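Schedule: 30 min plus 25 min, room temperature / Material: human UCH37 within purified proteasomes / Technique: AMC fluorescence intensity at 355/460 nm / Buffer or medium: pH 7.4 Tris-HCl (50 mM) with ovalbumin, ATP-MgCl2, DTT / Controls: wells without proteasome as full block, compound-free enzyme plus substrate as uninhibited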
An asterisk follows results filed as active; i = inactive; nt = not tested or not shown.

SMILES | aDG glyco up | MsrA act | Vif inh | N-glyco inh | MsrA inhibitor | UCH37 inh
NC(=O)c1c(NC(=O)c2cccc(N3C(=O)CCC3=O)c2)sc2c1CCCCC2 | 0.0 | -3.3 | nt | nt | -0.3 | -137.5
Cc1cnc(N)c2c(=O)oc3ccccc3c12 | 0.2 | -2.5 | 2.3 | 3.6 | 0.2 | -128.3
COc1ccc2ccccc2c1C=NNC(=O)c1cccnc1 | nt | nt | nt | nt | nt | 1.4
Cc1ccc(C)c(NN=C2CCCNC2=O)c1 | nt | nt | nt | nt | nt | 3.9
Cc1cc(NN=Cc2ccc(O)c(C)c2O)nc(-c2ccccc2O)n1 | nt | nt | nt | nt | nt | -2.4
COc1ccc(-c2cc(C)no2)cc1S(=O)(=O)Nc1ccccc1 | -0.1 | -3.6 | 4.9 | 44.8* | -0.8 | 1.9
Cc1cccnc1CN1CCN(C(=O)c2cc(COc3ccc4ncccc4c3)on2)CC1 | 2.2 | -1.9 | -11.5 | -1.9 | -0.1 | 0.6
CN(C)CCc1cc2c(c3c1ccc1ccccc13)OCO2 | 0.0 | -9.1 | -0.7 | 78.0* | 2.0 | -35.5
CC(=NOCON=C(C)c1ccc(F)cc1)c1ccc(F)cc1 | nt | nt | nt | nt | nt | 1.4
C=CCNC(=S)Nc1sc2c(c1C(=O)OCC)CCN(C(=O)OCC)C2 | -0.2 | -11.1 | -8.6 | 0.4 | 1.9 | -0.1
Cc1ccccc1C(=O)N1CCN(c2ccccn2)CC1 | -0.1 | 6.7 | -9.0 | -0.4 | -0.9 | -3.6
C[C@H](CO)N1C[C@H](C)[C@@H](CN(C)S(=O)(=O)c2ccccc2)Oc2c(NC(=O)Cc3ccccc3)cccc2C1=O | 0.1 | -3.0 | 11.9 | 27.7* | -0.7 | 0.1
COc1cc([N+](=O)[O-])ccc1-c1ccc(C=Nn2cnnc2)o1 | nt | nt | nt | nt | nt | 5.4
Oc1c(Br)cc(Br)cc1/C=N/Nc1ccc(Cl)nn1 | 0.0 | -3.1 | -2.5 | -9.9 | -0.7 | nt
COc1ccc(C(=O)CSc2nnc(-c3cc4ccccc4cc3O)n2Cc2ccco2)cc1 | 0.4 | -3.2 | -11.4 | 33.1* | 1.3 | 4.2
CC(=NNC(=O)CNC(=O)c1cccc(F)c1)c1ccc2c(c1)CCCC2 | nt | nt | nt | nt | nt | 2.8
Cc1cc(C=NNC(=O)CC2(C)OCCO2)c(C)n1-c1ccc(Cl)c(Cl)c1 | nt | nt | nt | nt | nt | 4.3
O=c1cnnc(N/N=C/c2cccs2)[nH]1 | -0.1 | -4.4 | 0.4 | -0.4 | 4.6* | nt
C=C[C@@]1(C)CC(=O)[C@]2(O)[C@@]3(C)[C@@H](O)CCC(C)(C)[C@@H]3[C@H](O)[C@H](OC(C)=O)[C@@]2(C)O1 | 0.2 | -6.4 | 75.5* | 14.7 | -0.9 | 2.1
Cc1ccc2cc3cc(C(=O)NCCCN4CCCC4=O)oc3nc2c1 | -0.1 | -4.9 | -7.2 | 4.9 | 4.6* | i
Cc1cc(C)n2nc(C(=O)NN=C/C=C/c3ccccc3)nc2n1 | nt | nt | nt | nt | nt | 2.3
COc1ccc(C(=O)c2sc(Nc3ccccc3)nc2N)cc1OC | 0.2 | -5.2 | 30.3 | 33.3* | 0.3 | -1.7
C=C(C)COc1ccc(-c2n[nH]c(C)c2Oc2ccccc2OC)c(O)c1 | 0.0 | -4.0 | 0.1 | -6.1 | 1.5 | 34.7*
COc1ccc(-c2cc(C(=O)NCC(c3ccccc3)N(C)C)c3ccccc3n2)cc1OC (stereo unspecified) | -0.1 | -2.3 | 3.5 | 29.5* | 1.5 | -29.3
COc1ccc(NC(=O)CC(C)=NNC(=O)c2ccco2)c([N+](=O)[O-])c1 | nt | nt | nt | nt | nt | 4.0
SMILES | aDG glyco up | MsrA act | Vif inh | N-glyco inh | MsrA inhibitor | UCH37 inh
COc1ccc(C=NN(C)C2=NS(=O)(=O)c3ccccc32)cc1OC | nt | nt | nt | nt | nt | -69.4
O=C(NCCCN1CCCCCC1)c1ccc2c(c1)NC(=O)C(N1CCOCC1)S2 (stereo unspecified) | -0.1 | 0.1 | -10.0 | -0.4 | 0.1 | 22.5*
O=C(Nc1ccc(F)cc1)c1ccc(S(=O)(=O)N2CCOCC2)o1 | -0.1 | 0.5 | 53.4* | 0.6 | 0.2 | 3.4
CCCCN(C)c1c(C)nc2ccc(C(=O)NCCc3c[nH]c4ccccc34)cn12 | 0.1 | 1.3 | -0.1 | -0.2 | -1.2 | nt
O=C(N/N=C/C=C/c1ccccc1[N+](=O)[O-])c1cccs1 | 0.2 | -4.5 | 5.3 | -1.2 | 1.9 | nt
O=C(NCCCn1ccnc1)c1cc(-c2cccs2)on1 | -0.7 | -2.7 | 10.4 | 155.2* | -0.3 | -1.8
COc1cc(S(=O)(=O)NCc2ccncc2)c(OC)cc1Br | 0.4 | -3.7 | -13.5 | 1.5 | 1.4 | 3.3
O=[N+]([O-])c1ccccc1NC(=S)NN=Cc1ccc(O)c(O)c1 | nt | nt | nt | nt | nt | 7.7
COc1ccc(CCNc2c3ccccc3nc3ccccc23)cc1OC | 0.3 | -12.5 | -1.9 | 84.5* | -1.6 | -116.5
CC(=O)NC1=NN(C(C)=O)C(C)(c2ccco2)S1 (stereo unspecified) | -0.3 | 1.8 | 51.1* | 3.0 | 2.0 | 0.5
C=CCN1C(=O)[C@H]2CCC=C[C@H]2[C@@H]1c1cccc(C)c1 | 1.2 | -1.6 | 0.4 | 1.0 | -0.3 | 23.8*
CCCCCC(=O)NN=C(C)c1ccccn1 | nt | nt | nt | nt | nt | 0.7
Cc1ccc2c(COC(=O)CNC(=O)c3ccccc3)cc(=O)oc2c1 | 0.0 | -0.4 | -2.3 | -0.1 | 1.5 | -5.9
CCN(CC)CC(C)CNC(=O)CC(C(=O)N1CCc2ccccc21)n1ccnc1 (stereo unspecified) | 0.0 | -1.4 | 122.6* | -0.6 | 0.2 | 1.2
COc1cccc(-c2c(C(=O)NN=C(C)c3cccs3)nnn2-c2nonc2N)c1 | nt | nt | nt | nt | nt | 3.5
CC(C)NC(=O)Nc1cccc2c1O[C@H](CN(C)C(=O)NC(C)C)[C@@H](C)CN([C@H](C)CO)C2=O | -0.3 | -0.3 | -5.5 | 2.6 | -0.2 | 20.2*
CON=Cc1cc([N+](=O)[O-])ccc1Sc1ccc(C)cc1 | nt | nt | nt | nt | nt | 4.9
CCc1ccc(CNC(=O)Cc2ccc(NC(=O)C3=C(C)OCCS3)cc2)cc1 | 0.2 | -4.4 | 2.8 | 30.9* | 0.2 | nt
COc1cc(C=NNc2ccc(S(=O)(=O)Nc3ccccc3C(=O)O)cc2[N+](=O)[O-])ccc1O | 0.0 | -7.2 | 2.2 | 2.4 | 4.4 | 22.2*
Cc1ccc(OCc2ccc(C(=O)Nc3c(C)nn(Cc4c(F)c(F)c(F)c(F)c4F)c3C)o2)c([N+](=O)[O-])c1 | 4.0* | -1.8 | -24.0 | 0.4 | 0.8 | 3.8
CCOC(=O)C1=C(CCc2ccccc2)NC(=O)NC1c1cccc([N+](=O)[O-])c1 (stereo unspecified) | -0.2 | 1.4 | -3.3 | -2.4 | 1.3 | 5.0
CCN(CC)c1ccc(C=Nc2cc(C)ccc2C)c(O)c1 | 0.3 | -13.8 | -5.8 | 6.1 | 3.3 | 5.8
Cc1c(NC(=S)NN=Cc2ccc(Br)cc2)c(=O)n(-c2ccccc2)n1C | nt | nt | nt | nt | nt | 7.1
O=C(NN=Cc1cccnc1)C1c2ccccc2Oc2ccccc21 | nt | nt | nt | nt | nt | 2.9
CC(=O)c1ccc(N2CCN(C(=O)C3CCN(S(=O)(=O)c4cccs4)CC3)CC2)cc1 | 0.4 | -5.0 | 6.0 | -6.0 | 4.6* | 2.8
CC(=NNC(=O)CNc1ccc(C)cc1)c1ccc(Br)s1 | nt | nt | nt | nt | nt | 7.6
